Assay [1] deals with Trypanosoma cruzi. Put plainly: Trypanocidal activity against epimastigote stage of Trypanosoma cruzi assessed as cell viability after 24 hrs by MTT assay.
The subject of a further assay is Vero. Put plainly: Cytotoxicity against african green monkey Vero cells by MTT assay. Type of assay: cell-based. As to conditions: Chlorocebus sabaeus. A digest of the protocol:
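Vero cells in RPMI 1640 without phenol red, with compound added from DMSO (final below 0.25% v/v). Read by MTT (5 mg/mL) plus 0.22 mg/mL phenazine methosulfate for 4 h at 37 °C, formazan dissolved in 10% SDS/0.01 M HCl overnight, OD at 570 nm. IC50 from four-parameter nonlinear fit; at least three experiments, triplicate cultures.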
In general terms: Tetrazolium dyes change colour on reduction, which living cells bring about.

Assay [2] in a line: Selectivity index, ratio of CC50 for african green monkey Vero cells to IC50 for epimastigote stage of Trypanosoma cruzi. Type of assay: functional. A digest of the protocol:
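Selectivity index taken as Vero IC50 divided by epimastigote IC50. Both values are from MTT viability assays, with Vero cells read at 37 °C and epimastigotes at 28 °C.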

Assay [3] deals with Trypanosoma cruzi. The experiment in a line: Trypanocidal activity against trypomastigote form of Trypanosoma cruzi infected in african green monkey Vero cells assessed as cell viability after 5 to 7 days by MTT assay. Type of assay: functional.
The subject of assay [4] is MCF7. Put plainly: Antiproliferative activity against human MCF7 cells after 72 hrs. The format is functional, cell-based. As to conditions: MCF7, 72 h. A digest of the protocol:
(§1)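 Cells grown in DMEM with 10% FCS, penicillin/streptomycin and 1 mM glutamine. Seeded at 3 × 10³ cells/well and allowed to attach for 24 h at 37 °C in 5% CO₂. Exposed continuously for 72 h to four serial dilutions (12.5 to 100 µM), in triplicate; final DMSO 0.1%, DMSO-only controls. Read by sulforhodamine B after TCA fixation, with doxorubicin as reference.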

A short description of assay [5]: Antiproliferative activity against human dermal fibroblast cells after 72 hrs. Type of assay: cell-based. A digest of the protocol: as §1
Assay [6] is described as follows: Antiproliferative activity against human PC3 cells after 72 hrs. Type of assay: functional, cell-based. Conditions: PC-3, 72 h. A digest of the protocol: as §1
In another assay the test system is MDA-MB-231. The experiment in a line: Antiproliferative activity against human MDA-MB-231 cells after 72 hrs. As to conditions: MDA-MB-231, 72 h. The format is functional, cell-based. A digest of the protocol:
as §1

In assay [7] the test system is MCF7. Put plainly: Selectivity index, ratio of IC50 for human dermal fibroblast cells to IC50 for human MCF7 cells. Type of assay: functional. A digest of the protocol:
(§2)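 Selectivity index calculated as IC50 in non-tumoral dermal human fibroblasts divided by IC50 in the cancer line. Both IC50s come from a 72 h sulforhodamine B growth assay with four dilutions (12.5–100 µM) in triplicate.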

Assay [8] relates to Fibroblast. Put plainly: Selectivity index, ratio of IC50 for human dermal fibroblast cells to IC50 for human PC3 cells. Type of assay: functional. A digest of the protocol: as §2
Assay [9] deals with Fibroblast. The experiment in a line: Selectivity index, ratio of IC50 for human dermal fibroblast cells to IC50 for human MDA-MB-231 cells. The format is functional. A digest of the protocol:
as §2

The source of these data is ChEMBL document CHEMBL3351423, “2-Phenylaminonaphthoquinones and related compounds: synthesis, trypanocidal and cytotoxic activities” (Bioorg Med Chem, 2014).

The term IC50 denotes the concentration needed to halve the response being measured. For `O=C1C=C(Nc2ccc(O)cc2)C(=O)c2ccccc21`, the IC50 in the assay on Trypanosoma cruzi [1] and in the assay on Vero was over 25 µM throughout.

On to `Cn1ncc2c1C(=O)C1=C(CC(C)(C)O1)C2=O`, for which the half-inhibitory concentration (IC50) with Trypanosoma cruzi [1] is 2.53 µM; with Vero it was 13.4 µM. Besides, the “Selectivity Index” value in assay [2] is reported as 5.3. For the same molecule, in the assay on Trypanosoma cruzi [3], the “inhibition (INH)” value came to 38.57%.

Turning to `O=C1C=C(Nc2ccccc2)C(=O)c2ccccc21`, the half-inhibitory concentration (IC50) is over 25 µM in the assay on Trypanosoma cruzi [1] and over 10 µM with Vero.

`COc1cccc2c3c([nH]c12)C(=O)c1ccccc1C3=O`: the IC50 with Trypanosoma cruzi [1] was 20.9 µM; in the assay on MCF7 [4], over 100 µM; in assay [5] it was over 100 µM; in assay [6] it was over 100 µM; in the assay with Vero it was 21.7 µM; in the assay on MDA-MB-231 it was over 100 µM. For the same molecule, the “Selectivity Index” value in assay [2] was 0.95. The “inhibition (INH)” value with Trypanosoma cruzi [3] amounted to 12.21%.

On to `O=C1C(O)=C(c2ccccc2[N+](=O)[O-])C(=O)c2ccccc21`, for which the IC50 in the assay on Trypanosoma cruzi [1] and in the assay on Vero was over 100 µM throughout.

As to `COc1ccc(NC2=CC(=O)c3ccccc3C2=O)cc1OC`, the IC50 in the assay on Trypanosoma cruzi [1] is 25 µM; in the assay with MCF7 [4], 22.2 µM; in [5], over 100 µM; in assay [6], 10.4 µM; in the assay on Vero it was over 25 µM; with MDA-MB-231, 10.2 µM.

With `COc1cccc2c1C(=O)c1c(O)c3c(c(O)c1C2=O)C[C@@](O)(C(=O)CO)C[C@@H]3O[C@H]1C[C@H](N)[C@H](O)[C@H](C)O1` [DOXORUBICIN], the “Selectivity Index” value with MCF7 [7] is listed as 25; in the assay on Fibroblast [8] it was 15; with Fibroblast [9], 25. For the same molecule, the IC50 with MCF7 [4] was found to be 0.32 µM; in assay [5], 7.86 µM; in [6], 0.54 µM; with MDA-MB-231, 0.31 µM.

As to `Cc1ccc(NC2=CC(=O)c3ccccc3C2=O)c(C)c1`, the IC50 in the assay on Trypanosoma cruzi [1] and in the assay on Vero was over 25 µM in each case.

For `COc1ccc(OC)c(NC2=CC(=O)C3=C(OC(C)(C)C3)C2=O)c1`, the values for the IC50 in the assay with Trypanosoma cruzi [1] and in the assay on Vero were 12.3 µM and 15.5 µM, respectively. For the same molecule, in assay [2], the “Selectivity Index” value is 1.3. For the same molecule, the “inhibition (INH)” value in the assay with Trypanosoma cruzi [3] was determined as 7.5%.

With `COc1ccc(NC2=CC(=O)c3ccccc3C2=O)c(OC)c1`, the IC50 in the assay with Trypanosoma cruzi [1] was over 25 µM; in the assay with MCF7 [4] it was over 100 µM; in assay [5], over 100 µM; in assay [6] it was 60 µM; in the assay on Vero, over 25 µM; in the assay on MDA-MB-231, over 100 µM.

On to `O=C1C=C(Nc2cccc3ccccc23)C(=O)c2ccccc21`, for which the IC50 is 15.9 µM in the assay with Trypanosoma cruzi [1] and over 25 µM in the assay on Vero. In addition, in the assay with Trypanosoma cruzi [3], the “inhibition (INH)” value was 59.67%.

Regarding `Cc1cnc2c(c1)C(=O)C=C(Nc1ccccc1)C2=O`, the values for the IC50 in the assay on Trypanosoma cruzi [1] and with Vero were 5.79 µM and 16.2 µM, respectively. Also, the “Selectivity Index” value in [2] stood at 2.7. Moreover, the “inhibition (INH)” value in the assay on Trypanosoma cruzi [3] stood at 58.2%.

Turning to `O=C1c2ccccc2C(=O)c2c1[nH]c1ccccc21` [BENZOCARBAZOLEDIONE], the IC50 in the assay with Trypanosoma cruzi [1] and in the assay on Vero was over 10 µM throughout.

In the case of `CCCCCCOc1ccc(NC2=CC(=O)c3ccccc3C2=O)cc1`, the IC50 in the assay with Trypanosoma cruzi [1] is 1.72 µM; with MCF7 [4] it was over 100 µM; in [5], over 100 µM; in assay [6], 27.9 µM; in the assay on Vero, 27 µM; in the assay on MDA-MB-231, over 100 µM. Besides, the “Selectivity Index” value in [2] came out at 16. In the assay with Trypanosoma cruzi [3], the “inhibition (INH)” value is 69.63%.

Consider `CCCCCCOc1ccc2[nH]c3c(c2c1)C(=O)c1ccccc1C3=O`, for which the IC50 with Trypanosoma cruzi [1] and in the assay on Vero was over 100 µM throughout.

Regarding `COc1ccc(OC)c(NC2=CC(=O)c3ccccc3C2=O)c1`, the “Selectivity Index” value in the assay with MCF7 [7] is over 480; in the assay with Fibroblast [8] it was over 97. Further, the IC50 was 23.3 µM with Trypanosoma cruzi [1]; 0.21 µM in the assay with MCF7 [4]; over 100 µM in assay [5]; 1.03 µM in assay [6]; over 50 µM in the assay on Vero; 87.5 µM in the assay with MDA-MB-231.

`COc1ccc2[nH]c3c(c2c1)C(=O)c1ccccc1C3=O`: the IC50 with Trypanosoma cruzi [1] is over 50 µM; with MCF7 [4], over 100 µM; in [5], over 100 µM; in assay [6] it was over 100 µM; with Vero, over 50 µM; in the assay on MDA-MB-231 it was over 100 µM.

Take `COc1ccc(OC)c2c3c([nH]c12)C(=O)c1ccccc1C3=O`: the IC50 in the assay with Trypanosoma cruzi [1] and in the assay with Vero was over 100 µM throughout.

Consider `O=C1C(Cl)=C(Nc2cccnc2)C(=O)c2ccccc21`, for which the IC50 with Trypanosoma cruzi [1] and in the assay on Vero was over 100 µM each time.

Take `COc1ccc2c(c1)c1c(n2C)C(=O)c2ccccc2C1=O`: the IC50 with Trypanosoma cruzi [1] was over 25 µM; in the assay on MCF7 [4], over 100 µM; in assay [5], over 100 µM; in assay [6], over 100 µM; in the assay with Vero it was over 25 µM; in the assay on MDA-MB-231, over 100 µM.

Take `COc1ccc(OC)c(NC2=C(Cl)C(=O)c3ccccc3C2=O)c1`: the IC50 in the assay on Trypanosoma cruzi [1] and with Vero was over 100 µM in each case.

For the molecule `COc1cccc(NC2=CC(=O)c3ccccc3C2=O)c1`, the IC50 is over 25 µM with Trypanosoma cruzi [1]; over 100 µM with MCF7 [4]; over 100 µM in [5]; over 100 µM in assay [6]; over 25 µM with Vero; over 100 µM in the assay with MDA-MB-231.

For `COc1cc2c(cc1OC)C(=O)c1c([nH]c3cc(OC)c(OC)cc13)C2=O`, the IC50 in the assay on Trypanosoma cruzi [1] and with Vero was over 100 µM throughout.

Turning to `COc1cc2c3c(n(C)c2cc1OC)C(=O)c1ccccc1C3=O`, the IC50 (in the assay on Trypanosoma cruzi [1]; in the assay with MCF7 [4]; in assay [5]; in assay [6]; in the assay with Vero; with MDA-MB-231) was over 100 µM throughout.

With `COc1ccccc1NC1=CC(=O)c2ccccc2C1=O`, the IC50 with Trypanosoma cruzi [1] is 3.49 µM; in the assay on MCF7 [4], over 100 µM; in assay [5], over 100 µM; in assay [6], over 100 µM; in the assay with Vero it was over 25 µM; in the assay on MDA-MB-231 it was over 100 µM. For the same molecule, the “inhibition (INH)” value in the assay with Trypanosoma cruzi [3] is 18.78%.

`COc1ccc2c3c([nH]c2c1)C(=O)c1ccccc1C3=O`: the IC50 with Trypanosoma cruzi [1] and in the assay with Vero was over 25 µM in each case.

`COc1ccc(OC)c(NC2=CC(=O)c3ncccc3C2=O)c1`: the “Selectivity Index” value in the assay on MCF7 [7] worked out at 188; in the assay on Fibroblast [8], 42; in [2], 6.3. In addition, the IC50 was 2.45 µM in the assay on Trypanosoma cruzi [1]; 0.12 µM in the assay on MCF7 [4]; 22.5 µM in assay [5]; 0.53 µM in [6]; 15.4 µM in the assay with Vero; 8.8 µM in the assay on MDA-MB-231. Moreover, in the assay with Trypanosoma cruzi [3], the “inhibition (INH)” value came to 32.62%.

Consider `COc1cc2c(cc1OC)C(=O)C(c1cc(OC)c(OC)cc1[N+](=O)[O-])=C(O)C2=O`, for which the IC50 in the assay on Trypanosoma cruzi [1] and in the assay with Vero was over 100 µM each time.

Regarding `COc1ccc(NC2=CC(=O)c3ccccc3C2=O)cc1`, the IC50 in the assay with Trypanosoma cruzi [1] is over 25 µM; in the assay on MCF7 [4], over 100 µM; in assay [5], 65.4 µM; in [6], 35.4 µM; in the assay on Vero, over 25 µM; in the assay on MDA-MB-231, over 100 µM.

In the case of `CCCCCCOc1ccc(NC2=C(Cl)C(=O)c3ccccc3C2=O)cc1`, the IC50 in the assay with Trypanosoma cruzi [1] is 6.04 µM; in the assay with MCF7 [4], over 100 µM; in assay [5], over 100 µM; in [6], over 100 µM; with Vero, 196 µM; in the assay with MDA-MB-231, over 100 µM. For the same molecule, the “Selectivity Index” value in [2] is 32. In addition, the “inhibition (INH)” value in the assay with Trypanosoma cruzi [3] is 46.3%.

Turning to `CC1CS(=O)(=O)CCN1/N=C/c1ccc([N+](=O)[O-])o1` (stereo not given) [NIFURTIMOX], the IC50 with Trypanosoma cruzi [1] stood at 21.1 µM; in the assay with Vero, 411 µM. The “Selectivity Index” value in [2] is 20. Further, in the assay on Trypanosoma cruzi [3], the “inhibition (INH)” value is given as 42.62%.

`O=C1C=C(Nc2ccc3ccccc3c2)C(=O)c2ccccc21`: the IC50 in the assay on Trypanosoma cruzi [1] turned out to be 9.02 µM; in the assay on Vero it was 6.97 µM. Also, the “Selectivity Index” value in assay [2] is 0.77. Besides, in the assay with Trypanosoma cruzi [3], the “inhibition (INH)” value stood at 86.02%.
